# Entries after “also recorded” stand apart in the source; their conditions may differ.
# Experiments:
# CaM mutant B1234Q = assay: Gel mobility-shift assay of peptide binding to CaM mutant B1234Q; set-up: species or system human; settings: CaM:peptide ratio 1:10, 100 μM Ca2+
# How it was run: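 Calmodulin mutant with Glu→Gln at all four Ca2+ sites ([…]), expressed in E. coli BL21(DE3) and purified by heat treatment at 70°C, ammonium sulfate fractionation and gel filtration. Test peptide and mutant were incubated at a 1:10 CaM:peptide ratio for 1 h in 20 mM Tris pH 7.5 with 100 μM Ca2+. Samples ran on 18% nondenaturing, non-reducing PAGE with 100 μM free Ca2+ in gel buffers, then Coomassie staining.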
# CaM = assay: Intrinsic tryptophan fluorescence of peptides with CaM; format: binding, human; settings: 100 μM Ca2+; 5 μM peptide + 5 μM CaM, 20 mM Tris pH 7.5, excitation 290 nm
# How it was run: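 Test peptides carry tryptophan. Each peptide (5 μM) was measured with or without 5 μM E. coli-expressed wild-type CaM in 20 mM Tris pH 7.5 containing 100 μM Ca2+, with 1 mM EGTA in place of Ca2+ as the low-Ca2+ condition. Intrinsic fluorescence was excited at 290 nm and emission scanned from 300 to 450 nm, 2-nm slits. Intensity and emission peak position were compared.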
# eNOS [1] = assay: eNOS oxygenase activity, L-[3H]citrulline formation; format: biochemical, human; settings: 50 nM eNOS, 1 μM calmodulin, 0.5 mM Ca2+, 10 μM L-arginine, 37 °C, 5 min, varied peptide concentrations
# How it was run: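 Steady-state reaction in 25 mM Tris pH 7.5, 100 mM NaCl, 0.1 mM EGTA, 0.1 mM EDTA, 100 μM β-NADPH, 100 μM H4B and 1 μCi L-[3H]arginine tracer. Read-out was L-[3H]citrulline formed. Activity was normalized as percent of the rate without peptide. Mean ± standard deviation of triplicate experiments.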
# eNOS [2] = assay: Ferricyanide reduction by eNOS; format: biochemical, human; settings: 10 μM peptide, with CaM
# How it was run: (§1)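 Purified eNOS in Tris-HCl pH 7.5 with NaCl, 10% glycerol, NADPH and enzyme at 37 °C, with or without each peptide, and with or without CaM plus 100 μM CaCl2. Cytochrome c reduction used cytochrome c as electron acceptor. Ferricyanide reduction used the same mixture with ferricyanide in place of cytochrome c.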
# eNOS [3] = assay: Cytochrome c reductase activity of eNOS; format: biochemical, human; settings: 10 μM peptide, with CaM
# How it was run: as §1
Substance,Binding to B1234Q (disappearance of free B1234Q band) (CaM mutant B1234Q),"Effect on eNOS oxygenase activity (L-citrulline formation), in words (eNOS [1])",further results
RRPKRREIPL^1KVLV^5KAV^8LFACML^14M [Peptide M2],able to bind B1234Q; also recorded: binds B1234Q with the highest affinity,,
TKQA^1WRNA^5PRC^8IG^10RIQW^14SNL [Peptide M1],able to bind B1234Q,,Increase in tryptophan fluorescence intensity induced by CaM (CaM): 2 fold
YNSSPRPEQHKSY^1KIRF^5NSI^8SCSDPL^14 [Peptide E3],,weak inhibition on citrulline formation,Inhibition of ferricyanide reduction (eNOS [2]): no effect on electron transfer within reductase domain; Inhibition of cytochrome c reduction (eNOS [3]): no effect on electron transfer within reductase domain
PKFPRVKNWEVGSITYDTLS [Peptide E0],,did not interfere with eNOS catalytic activity,
VTSRIRTQSF^1SLQERQL^8RGAVPW^14 [Peptide E5],,did not interfere with eNOS catalytic activity,

# Reference: publication PMC2702655 (Archives of biochemistry and biophysics, 2009)
